According to ChEMBL document CHEMBL4689842, “EUbOPEN Chemogenomics Library wave 1” (2021):

System: U2OS
Assay: Multiplex assay against U2OS
Assay type: toxicity, cell-based
Conditions: human
How it was run: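 Four dyes were applied at seeding to live cells: Hoechst33342, BioTracker Green Microtubule Cytoskeleton Dye, MitoTracker Red and Annexin V Alexa Fluor 680. Imaging after compound addition used a CQ1 microscope at 37°C and 5% CO2. CellPathfinder machine-learning gating then sorted cells into Hoechst high-intensity objects or normal cells, normal cells into healthy, pyknosed or fragmented nuclei, and pyknosed cells into mitotic or apoptotic, with tubulin, mitochondrial-mass and membrane-permeability phenotypes given as per cents of healthy-nucleus cells.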

[1] = 12 h, 1 µM, compound concentration 1 uM, replicate 1
[2] = 12 h, 1 µM, compound concentration 1 uM, replicate 2
[3] = 12 h, 10 µM, compound concentration 10 uM, replicate 1
[4] = 12 h, 10 µM, compound concentration 10 uM, replicate 2
[5] = 24 h, 1 µM, compound concentration 1 uM, replicate 1
[6] = 24 h, 1 µM, compound concentration 1 uM, replicate 2
[7] = 24 h, 10 µM, compound concentration 10 uM, replicate 1
[8] = 24 h, 10 µM, compound concentration 10 uM, replicate 2
[9] = 48 h, 1 µM, compound concentration 1 uM, replicate 1
[10] = 48 h, 1 µM, compound concentration 1 uM, replicate 2
[11] = 48 h, 10 µM, compound concentration 10 uM, replicate 1
[12] = 48 h, 10 µM, compound concentration 10 uM, replicate 2

CN(c1cc(C(F)(F)F)nc(OCCC(=O)O)n1)c1cccc2c1CCC2
Population Apoptotic (%) [1]: 33%
Population Fragmented Nuclei (%) [1]: 24%
Population Healthy Nuclei (%) [1]: 64%
Population Hoechst High Intensity Objects (%) [1]: 11%
Population Membrane Permeable-Phenotype (%) [1]: 8%
Population Mitochondria Different-Phenotype (%) [1]: 12%
Population Mitotic Cells (%) [1]: 66%
Population Normal (%) [1]: 88%
Population Pyknosed Nuclei (%) [1]: 11%
Population Tubulin-Different-Phenotype (%) [1]: 10%
Total Cell Count [1]: 191
Population Apoptotic (%) [2]: 0%
Population Fragmented Nuclei (%) [2]: 9%
Population Healthy Nuclei (%) [2]: 80%
Population Hoechst High Intensity Objects (%) [2]: 12%
Population Membrane Permeable-Phenotype (%) [2]: 4%
Population Mitochondria Different-Phenotype (%) [2]: 20%
Population Mitotic Cells (%) [2]: 100%
Population Normal (%) [2]: 87%
Population Pyknosed Nuclei (%) [2]: 9%
Population Tubulin-Different-Phenotype (%) [2]: 28%
Total Cell Count [2]: 65
Population Apoptotic (%) [3]: 23%
Population Fragmented Nuclei (%) [3]: 11%
Population Healthy Nuclei (%) [3]: 77%
Population Hoechst High Intensity Objects (%) [3]: 5%
Population Membrane Permeable-Phenotype (%) [3]: 9%
Population Mitochondria Different-Phenotype (%) [3]: 13%
Population Mitotic Cells (%) [3]: 76%
Population Normal (%) [3]: 94%
Population Pyknosed Nuclei (%) [3]: 11%
Population Tubulin-Different-Phenotype (%) [3]: 15%
Total Cell Count [3]: 149
Population Apoptotic (%) [4]: 0%
Population Fragmented Nuclei (%) [4]: 13%
Population Healthy Nuclei (%) [4]: 86%
Population Hoechst High Intensity Objects (%) [4]: 14%
Population Membrane Permeable-Phenotype (%) [4]: 4%
Population Mitochondria Different-Phenotype (%) [4]: 10%
Population Mitotic Cells (%) [4]: 0%
Population Normal (%) [4]: 85%
Population Pyknosed Nuclei (%) [4]: 0%
Population Tubulin-Different-Phenotype (%) [4]: 30%
Total Cell Count [4]: 71
Population Apoptotic (%) [5]: 40%
Population Fragmented Nuclei (%) [5]: 16%
Population Healthy Nuclei (%) [5]: 77%
Population Hoechst High Intensity Objects (%) [5]: 7%
Population Membrane Permeable-Phenotype (%) [5]: 6%
Population Mitochondria Different-Phenotype (%) [5]: 10%
Population Mitotic Cells (%) [5]: 60%
Population Normal (%) [5]: 92%
Population Pyknosed Nuclei (%) [5]: 6%
Population Tubulin-Different-Phenotype (%) [5]: 5%
Total Cell Count [5]: 200
Population Apoptotic (%) [6]: 0%
Population Fragmented Nuclei (%) [6]: 4%
Population Healthy Nuclei (%) [6]: 95%
Population Hoechst High Intensity Objects (%) [6]: 8%
Population Membrane Permeable-Phenotype (%) [6]: 2%
Population Mitochondria Different-Phenotype (%) [6]: 13%
Population Mitotic Cells (%) [6]: 0%
Population Normal (%) [6]: 91%
Population Pyknosed Nuclei (%) [6]: 0%
Population Tubulin-Different-Phenotype (%) [6]: 30%
Total Cell Count [6]: 68
Population Apoptotic (%) [7]: 52%
Population Fragmented Nuclei (%) [7]: 8%
Population Healthy Nuclei (%) [7]: 84%
Population Hoechst High Intensity Objects (%) [7]: 3%
Population Membrane Permeable-Phenotype (%) [7]: 5%
Population Mitochondria Different-Phenotype (%) [7]: 10%
Population Mitotic Cells (%) [7]: 47%
Population Normal (%) [7]: 96%
Population Pyknosed Nuclei (%) [7]: 7%
Population Tubulin-Different-Phenotype (%) [7]: 14%
Total Cell Count [7]: 176
Population Apoptotic (%) [8]: 0%
Population Fragmented Nuclei (%) [8]: 13%
Population Healthy Nuclei (%) [8]: 81%
Population Hoechst High Intensity Objects (%) [8]: 13%
Population Membrane Permeable-Phenotype (%) [8]: 3%
Population Mitochondria Different-Phenotype (%) [8]: 13%
Population Mitotic Cells (%) [8]: 100%
Population Normal (%) [8]: 86%
Population Pyknosed Nuclei (%) [8]: 5%
Population Tubulin-Different-Phenotype (%) [8]: 44%
Total Cell Count [8]: 79
Population Apoptotic (%) [9]: 43%
Population Fragmented Nuclei (%) [9]: 7%
Population Healthy Nuclei (%) [9]: 86%
Population Hoechst High Intensity Objects (%) [9]: 5%
Population Membrane Permeable-Phenotype (%) [9]: 4%
Population Mitotic Cells (%) [9]: 56%
Population Normal (%) [9]: 94%
Population Pyknosed Nuclei (%) [9]: 6%
Population Tubulin-Different-Phenotype (%) [9]: 8%
Total Cell Count [9]: 200
Population Apoptotic (%) [10]: 40%
Population Fragmented Nuclei (%) [10]: 6%
Population Healthy Nuclei (%) [10]: 88%
Population Hoechst High Intensity Objects (%) [10]: 6%
Population Membrane Permeable-Phenotype (%) [10]: 5%
Population Mitochondria Different-Phenotype (%) [10]: 15%
Population Mitotic Cells (%) [10]: 60%
Population Normal (%) [10]: 93%
Population Pyknosed Nuclei (%) [10]: 4%
Population Tubulin-Different-Phenotype (%) [10]: 24%
Total Cell Count [10]: 81
Population Apoptotic (%) [11]: 50%
Population Fragmented Nuclei (%) [11]: 5%
Population Healthy Nuclei (%) [11]: 89%
Population Hoechst High Intensity Objects (%) [11]: 2%
Population Membrane Permeable-Phenotype (%) [11]: 2%
Population Mitochondria Different-Phenotype (%) [11]: 9%
Population Mitotic Cells (%) [11]: 50%
Population Normal (%) [11]: 97%
Population Pyknosed Nuclei (%) [11]: 4%
Population Tubulin-Different-Phenotype (%) [11]: 15%
Total Cell Count [11]: 251
Population Apoptotic (%) [12]: 20%
Population Fragmented Nuclei (%) [12]: 8%
Population Healthy Nuclei (%) [12]: 87%
Population Hoechst High Intensity Objects (%) [12]: 6%
Population Membrane Permeable-Phenotype (%) [12]: 1%
Population Mitochondria Different-Phenotype (%) [12]: 6%
Population Mitotic Cells (%) [12]: 80%
Population Normal (%) [12]: 93%
Population Pyknosed Nuclei (%) [12]: 3%
Population Tubulin-Different-Phenotype (%) [12]: 38%
Total Cell Count [12]: 113
